Laboratory results published in ChEMBL document CHEMBL1255381, “Golgicide A reveals essential roles for GBF1 in Golgi assembly and function” (Nat Chem Biol, 2009).
The source made the active and inactive calls. No cut-off for these calls is given here.

Experiments:
Vero [1] = assay: Induction of depolymerization of actin microfilaments in african green monkey Vero cells at 25 uM after 30 mins by immunofluorescence method; format: functional, cell-based; conditions: Chlorocebus sabaeus
Vero [2] = assay: Effect on disruption of microtubules in african green monkey Vero cells at 5 ug/ml after 30 mins by immunofluorescence method; format: functional, cell-based; conditions: Chlorocebus sabaeus
Procedure, shortened: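 They were then fixed and immunostained for microtubules, and microtubule morphology was judged by immunofluorescence microscopy against DMSO-treated cells.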

Compound | Activity (Vero [1]) | Activity (Vero [2])
C=C1[C@@H](C)[C@H]2[C@H](Cc3ccccc3)NC(=O)[C@]23OC(=O)/C=C/[C@H](O)CCC[C@@H](C)C/C=C/[C@H]3[C@@H]1O | Active | 
COC(=O)Nc1nc2cc(C(=O)c3cccs3)ccc2[nH]1 |  | Active
